Screening data (PubChem BioAssay)
This is a sample that favours compounds with a hit; in the whole collection about 4.4% have one here.
MPTP block – blocks calcium-induced mitochondrial swelling; isolated mouse mitochondria, Ca2+ swelling absorbance, 30 min; inhibition, % at 10 µM; 360,000 tested, 1.4% active; AID 602449;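 active = inhibition of 50% or more, scaled per plate between neutral and stimulator controls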;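 note: 0% = DMSO wells given calcium and 100% = 1 mM EGTA wells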
GRIN3A LBD mod – modulates the human NR3A ligand-binding domain; NR3A LBD differential scanning fluorimetry, Tm shift; 0% = protein alone, 100% = glycine-bound protein; AID 1259313; Tm shift relative to glycine control, % at 25 µM; 340,000 tested, 2.5% active;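 active = melting temperature shift of at least 10% of the positive control shift, at one fixed dose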
EBI2 block – antagonists of human EBI2 receptor. P32249. EBI2 beta-arrestin recruitment, luminescence, 7a,25-OHC stimulated. 360,000 tested, 0.81% active. inhibition, % at 5 µM; in the data active = inhibition above about 38%;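 note: enzyme fragment complementation signal reports receptor beta-arrestin coupling in cells; 0% = agonist plus DMSO wells and 100% = wells without agonist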
Target sequence (P32249 whole entry, looked up, the tested form may be a part): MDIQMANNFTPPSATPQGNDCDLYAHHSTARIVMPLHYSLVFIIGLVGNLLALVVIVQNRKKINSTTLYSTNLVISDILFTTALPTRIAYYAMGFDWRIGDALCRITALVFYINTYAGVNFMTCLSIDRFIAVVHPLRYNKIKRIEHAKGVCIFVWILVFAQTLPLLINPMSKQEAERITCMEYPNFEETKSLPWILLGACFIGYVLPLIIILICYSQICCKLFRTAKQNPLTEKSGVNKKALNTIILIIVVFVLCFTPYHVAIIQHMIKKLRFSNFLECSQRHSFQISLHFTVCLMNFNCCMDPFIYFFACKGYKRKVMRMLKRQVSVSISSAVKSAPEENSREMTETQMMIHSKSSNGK
SENP1 inh – blocks the human SENP1 SUMO protease catalytic domain; inhibition, % at 10 µM; recombinant SENP1 catalytic domain, CyPet-SUMO1-YPet FRET cleavage; AID 624204; 360,000 tested, 0.21% active;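 active = inhibition at least 30% at 10 µM, raw YFP signal under a set limit, fluorescence ratio 0.5 to 1.5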;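 note: 0% = enzyme with DMSO and 100% = no enzyme wells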
Target sequence (Q9P0U3 419-644 limits assumed): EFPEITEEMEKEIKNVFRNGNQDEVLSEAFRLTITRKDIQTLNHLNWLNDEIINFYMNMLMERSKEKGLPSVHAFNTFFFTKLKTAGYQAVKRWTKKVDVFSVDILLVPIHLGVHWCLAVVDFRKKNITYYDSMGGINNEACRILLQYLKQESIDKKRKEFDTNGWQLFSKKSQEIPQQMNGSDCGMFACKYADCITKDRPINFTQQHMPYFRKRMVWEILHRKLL
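system = hSENP1 catalytic domain, recombinant | reagent = SFCypet-SUMO1-SFYpet substrate at 25 nM | doses = one dose per compound, 10 µM, 0.5% DMSO | incubation = enzyme reaction for 50 min at room temperature, dark | measured by = FRET, CFP and YFP emission | controls = no-enzyme low, enzyme-DMSO high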
EBI2 conf – EBI2 (human) antagonism, single concentration confirmation; EBI2 beta-arrestin luminescence, 7a,25-OHC antagonism; inhibition, % at 5 µM; 2,400 tested, 29% active; shares compounds with EBI2 block;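 active = inhibition of at least 50%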
EBI2 agonist – counter-screen for EBI2 antagonists: EBI2 agonist activity; shares compounds with EBI2 block; EBI2-expressing cells, agonist mode, luminescence, 60 min; 0% vehicle, 100% 7α,25-dihydroxycholesterol control; activation, % at 5 µM; 2,400 tested, under 10 active; AID 652000;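 active = activation of at least 50%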
bGal cs – beta-galactosidase inhibition counter-screen. shares compounds with EBI2 block. purified beta-galactosidase, luminescent Galacton Star, 15 min. inhibition, % at 5 µM. 2,400 tested, 1% active. AID 652176;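 active = replicate-average signal at least 3 plate SD below neutral wells, shown as high inhibition, flagging enzyme-inhibiting false positives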;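 note: 0% = DMSO wells with enzyme and 100% = wells lacking enzyme; higher means stronger loss of beta-gal luminescence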
Active calls of the source: *.

For O=C1C=C(c2ccc3ccccc3c2)C[C@@H](c2ccc(F)cc2)C1 the results were MPTP block 1.1, GRIN3A LBD mod -0.9, EBI2 block 76.7*, SENP1 inh -0.7, EBI2 conf 42.8, EBI2 agonist -0.9 and bGal cs -7.7.
For O=C(COc1ccc2ccccc2c1)N1CCN(c2ccccc2)CC1 the results were MPTP block 1.5, GRIN3A LBD mod -33.0, EBI2 block 50.1*, SENP1 inh -0.6, EBI2 conf 39.8, EBI2 agonist -1.0 and bGal cs -18.1.
`CC(=O)OCCNc1cc(SC(C)C)c2nonc2c1[N+](=O)[O-]` gave MPTP block 0.7, GRIN3A LBD mod 5.7, EBI2 block 9.4 and SENP1 inh -26.6.
`O=C(CSc1nnc(C23CC4CC(CC(C4)C2)C3)o1)Nc1ccc(N2CCOCC2)c(Cl)c1` gave MPTP block -0.4, GRIN3A LBD mod -0.5, EBI2 block 58.1*, SENP1 inh -0.4, EBI2 conf 19.1, EBI2 agonist -2.3 and bGal cs -7.0.
For CCc1nc2c(OCc3ccc(Cl)cc3Cl)cccn2c1N(C)C(C)=O the results were MPTP block -0.5, EBI2 block 23.5 and SENP1 inh -0.6.
`O=C(CCCN1C(=O)/C(=C/c2cccs2)SC1=S)Nc1cccnc1` gave MPTP block -0.9, GRIN3A LBD mod -5.5, EBI2 block 4.4 and SENP1 inh -3.5.
Screening COCCOC(=O)c1c(NC(=O)CN2c3ccccc3CC2C)sc(C(N)=O)c1C (centres undefined) returned MPTP block 0.7, GRIN3A LBD mod -1.9, EBI2 block 65.4*, SENP1 inh -0.1, EBI2 conf 31.0, EBI2 agonist -0.7 and bGal cs 2.5.
For CC(C)c1ccc2oc(-c3ccc(N)cc3)nc2c1 the results were MPTP block 5.1, GRIN3A LBD mod -5.8, EBI2 block 52.0*, SENP1 inh -5.8, EBI2 conf 57.1*, EBI2 agonist 0.4 and bGal cs -0.9.
Screening CCOC(=O)N(C)c1c(CC)nc2c(OCc3ccc(Cl)cc3Cl)cccn12 returned MPTP block 0.1, EBI2 block 45.0*, SENP1 inh -1.4, EBI2 conf 76.9*, EBI2 agonist -1.1 and bGal cs -6.9.
C/C(=N\N1CCN(C)CC1)c1ccc(Cl)c(Cl)c1 was read as MPTP block -0.5, GRIN3A LBD mod -2.2, EBI2 block -6.3 and SENP1 inh 2.3.
O=C1C=C(/C=C/C2C=CC=CC2)C[C@@H](c2ccc(Cl)cc2)C1 (some centres undefined) was read as MPTP block 1.4, GRIN3A LBD mod -2.8, EBI2 block 47.6*, SENP1 inh -0.2, EBI2 conf 25.4, EBI2 agonist -1.6 and bGal cs -7.8.
Screening CC(=O)c1ccc(N2CCN(C(=O)COc3ccc4ccccc4c3)CC2)cc1 returned MPTP block -0.4, EBI2 block 7.9 and SENP1 inh -0.4.
Nc1nc(Nc2ccccc2)nc(NCc2ccco2)c1[N+](=O)[O-] was read as MPTP block 1.8, GRIN3A LBD mod -8.0, EBI2 block 14.9 and SENP1 inh 2.8.
For CS(=O)(=O)c1ccc(C(=O)OCC(=O)N2CCN(CCC3CCCCC3)CC2)cc1[N+](=O)[O-] the results were MPTP block -0.9, EBI2 block 47.7*, SENP1 inh -0.3, EBI2 conf 53.7*, EBI2 agonist -1.1 and bGal cs -17.3.
`COc1ccc(NC(=O)c2cccc3cccnc23)cc1S(N)(=O)=O` gave MPTP block -0.9, GRIN3A LBD mod 1.3, EBI2 block 4.6 and SENP1 inh -7.5.
`Cc1ccc(N(C(=O)c2snc(C(N)=O)c2N)C(C(=O)NC2CCCC2)c2ccco2)cc1` (centres undefined) gave MPTP block 2.0, GRIN3A LBD mod -0.6, EBI2 block 55.6*, SENP1 inh -15.6, EBI2 conf 27.9, EBI2 agonist 0.4 and bGal cs 6.9.
For Cc1ccc(C2CC(c3ccccc3)=NN2C(=O)CSc2nnc(-c3ccc(Cl)cc3)o2)o1 (centres undefined) the results were MPTP block -8.6, GRIN3A LBD mod -1.0, EBI2 block 42.1*, SENP1 inh -1.5, EBI2 conf 2.0, EBI2 agonist -1.2 and bGal cs -5.9.
Screening O=C1C=C(c2ccc3[nH]ccc3c2)C[C@@H](c2ccc(F)cc2)C1 returned MPTP block 0.5, GRIN3A LBD mod 21.3*, EBI2 block 52.0*, SENP1 inh -1.5, EBI2 conf 61.9*, EBI2 agonist -0.4 and bGal cs 11.3.
`COc1ccc(OC)c2sc(N3CCN(C(=O)c4ccc5ncsc5c4)CC3)nc12` gave MPTP block -2.8, EBI2 block 53.6*, SENP1 inh 1.4, EBI2 conf 16.8, EBI2 agonist -0.9 and bGal cs -7.2.
Screening Cc1cccc(C)c1NC(=O)C(C1CC1)n1c(-c2ccc(=O)[nH]c2)nc2ccccc21 (centres undefined) returned MPTP block 1.2, EBI2 block 4.0 and SENP1 inh 0.5.
Screening COc1ccc(-n2nnnc2C(c2ccccc2OC(F)(F)F)N2CCN(C/C=C/c3ccccc3)CC2)cc1 (centres undefined) returned MPTP block 1.5, EBI2 block 90.4*, SENP1 inh 1.1, EBI2 conf 55.0*, EBI2 agonist 2.2 and bGal cs 11.9.
For O=C(/C=C/c1ccccc1F)N1CCN(c2ccccn2)CC1 the results were MPTP block -0.3, GRIN3A LBD mod 6.4, EBI2 block 44.8*, SENP1 inh -1.0, EBI2 conf 31.9, EBI2 agonist 0.4 and bGal cs 5.1.
For COc1ccccc1N1CCN(S(=O)(=O)c2cnc[nH]2)CC1 the results were MPTP block -1.8, GRIN3A LBD mod -1.6, EBI2 block -5.4 and SENP1 inh 0.7.
`COc1ccccc1NC(=O)CSCc1cc(=O)n2ccsc2n1` gave MPTP block 3.6, GRIN3A LBD mod -2.2, EBI2 block -6.2 and SENP1 inh 0.2.
Screening Cc1nc2cc(NC(=O)c3cccc(S(C)(=O)=O)c3)ccc2o1 returned MPTP block -0.6, GRIN3A LBD mod -0.5, EBI2 block -1.8 and SENP1 inh -1.9.
Screening COc1ccc2nc(NC(=O)CSC3=NCCS3)sc2c1 returned MPTP block 0.1, GRIN3A LBD mod -1.3, EBI2 block 1.9 and SENP1 inh -2.0.
